Source: ChEMBL document CHEMBL1155137, “Extended-spectrum beta-lactamases of the CTX-M type now in Switzerland” (2007)
≈ marks a conversion by molar mass, not a printed value.

Assays:
[1] = system: Enterobacter; assay: Antimicrobial activity against Enterobacter isolates producing extended-spectrum beta-lactamase CTX-M-1 by agar dilution method; type: functional
Method in brief: (§1)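 Enterobacterial clinical isolates on Mueller-Hinton agar. Agar dilution with an inoculum of 10⁴ CFU per spot gave MICs of selected β-lactams. β-lactams were tested alone or with a fixed level of clavulanic acid (4 μg/ml) or tazobactam (4 μg/ml).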

[2] = system: Enterobacter; assay: Antimicrobial activity against Enterobacter isolates producing extended-spectrum beta-lactamase CTX-M-9 by agar dilution method; type: functional; method in brief: as §1
[3] = system: Enterobacter; assay: Antimicrobial activity against Enterobacter isolates producing extended-spectrum beta-lactamase CTX-M-15 by agar dilution method; type: functional; method in brief: as §1
[4] = system: Enterobacter; assay: Antimicrobial activity against Enterobacter isolates producing extended-spectrum beta-lactamase CTX-M-2 by agar dilution method; type: functional; method in brief: as §1
[5] = system: Enterobacter; assay: Antimicrobial activity against Enterobacter isolates producing extended-spectrum beta-lactamase SHV-ES by agar dilution method; type: functional; method in brief: as §1
[6] = system: Enterobacter; assay: Antimicrobial activity against Enterobacter isolates producing extended-spectrum beta-lactamase CTX-M-14 by agar dilution method; type: functional; method in brief: as §1
[7] = system: Enterobacter; assay: Antimicrobial activity against Enterobacter isolates producing extended-spectrum beta-lactamase TEM-ES by agar dilution method; type: functional; method in brief: as §1
[8] = system: Enterobacter; assay: Antimicrobial activity against Enterobacter isolates producing extended-spectrum beta-lactamase assessed as percent resistant isolates by disk diffusion method

| SMILES | MIC [1] | MIC [2] | MIC [3] | MIC [4] | MIC [5] | MIC [6] | MIC [7] | Activity [8] |
| --- | --- | --- | --- | --- | --- | --- | --- | --- |
| CC1(C)S[C@@H]2[C@H](NC(=O)[C@H](N)c3ccc(O)cc3)C(=O)N2[C@H]1C(=O)O [AMOXICILLIN] | > 256 µg/mL | > 256 µg/mL | > 256 µg/mL | > 256 µg/mL | > 256 µg/mL | > 256 µg/mL | > 256 µg/mL | – |
| NCC[C@H](O)C(=O)N[C@@H]1C[C@H](N)[C@@H](O[C@H]2O[C@H](CN)[C@@H](O)[C@H](O)[C@H]2O)[C@H](O)[C@H]1O[C@H]1O[C@H](CO)[C@@H](O)[C@H](N)[C@H]1O [AMIKACIN] | – | – | – | – | – | – | – | 2% |
| O=C(O)c1cn(C2CC2)c2cc(N3CCNCC3)c(F)cc2c1=O [CIPROFLOXACIN] | – | – | – | – | – | – | – | 50% |
| O=C(N[C@H](CO)[C@H](O)c1ccc([N+](=O)[O-])cc1)C(Cl)Cl [CHLORAMPHENICOL] | – | – | – | – | – | – | – | 30% |
| C[C@H]1[C@H](NC(=O)/C(=N\OC(C)(C)C(=O)O)c2csc(N)n2)C(=O)N1S(=O)(=O)O [AZTREONAM] | 64 µg/mL (≈ 147 µM) | 2 µg/mL (≈ 4.59 µM) | 2 µg/mL (≈ 4.59 µM) | 16 µg/mL (≈ 36.7 µM) | 2 µg/mL (≈ 4.59 µM) | 2 µg/mL (≈ 4.59 µM) | 2 µg/mL (≈ 4.59 µM) | – |
| CC(C)(O/N=C(\C(=O)N[C@@H]1C(=O)N2C(C(=O)[O-])=C(C[n+]3ccccc3)CS[C@H]12)c1csc(N)n1)C(=O)O [CEFTAZIDIME] | 4 µg/mL (≈ 7.32 µM) | 1 µg/mL (≈ 1.83 µM) | 1 µg/mL (≈ 1.83 µM) | 1 µg/mL (≈ 1.83 µM) | 0.25 µg/mL (≈ 0.457 µM) | 0.5 µg/mL (≈ 0.915 µM) | 4 µg/mL (≈ 7.32 µM) | – |

Further lines, with some results ahead:

| MIC [1] | MIC [2] | MIC [3] | MIC [4] | MIC [5] | MIC [6] | MIC [7] | SMILES | Activity [8] |
| --- | --- | --- | --- | --- | --- | --- | --- | --- |
| 0.25 µg/mL (≈ 0.835 µM) | 0.25 µg/mL (≈ 0.835 µM) | 0.25 µg/mL (≈ 0.835 µM) | 0.25 µg/mL (≈ 0.835 µM) | 0.25 µg/mL (≈ 0.835 µM) | 0.25 µg/mL (≈ 0.835 µM) | 0.25 µg/mL (≈ 0.835 µM) | C[C@@H](O)[C@H]1C(=O)N2C(C(=O)O)=C(SCCNC=N)C[C@H]12 [IMIPENEM ANHYDROUS] | – |
| > 256 µg/mL | 32 µg/mL (≈ 70.3 µM) | 128 µg/mL (≈ 281 µM) | 128 µg/mL (≈ 281 µM) | 2 µg/mL (≈ 4.39 µM) | 32 µg/mL (≈ 70.3 µM) | 0.12 µg/mL (≈ 0.263 µM) | CO/N=C(\C(=O)N[C@@H]1C(=O)N2C(C(=O)O)=C(COC(C)=O)CS[C@H]12)c1csc(N)n1 [CEFOTAXIME] | – |
| 0.12 µg/mL (≈ 0.252 µM) | 0.06 µg/mL (≈ 0.126 µM) | 0.003 µg/mL (≈ 0.00631 µM) | 0.06 µg/mL (≈ 0.126 µM) | 0.06 µg/mL (≈ 0.126 µM) | 0.003 µg/mL (≈ 0.00631 µM) | 0.06 µg/mL (≈ 0.126 µM) | C[C@@H](O)[C@H]1C(=O)N2C(C(=O)O)=C(S[C@@H]3CN[C@H](C(=O)Nc4cccc(C(=O)O)c4)C3)[C@H](C)[C@H]12 [ERTAPENEM] | – |
| > 256 µg/mL | > 256 µg/mL | > 256 µg/mL | > 256 µg/mL | > 256 µg/mL | > 256 µg/mL | > 256 µg/mL | CC1(C)S[C@@H]2[C@H](NC(=O)[C@H](C(=O)O)c3ccsc3)C(=O)N2[C@H]1C(=O)O [TICARCILLIN] | – |
| 8 µg/mL (≈ 18.7 µM) | 8 µg/mL (≈ 18.7 µM) | 4 µg/mL (≈ 9.36 µM) | 4 µg/mL (≈ 9.36 µM) | 4 µg/mL (≈ 9.36 µM) | 4 µg/mL (≈ 9.36 µM) | 4 µg/mL (≈ 9.36 µM) | CO[C@@]1(NC(=O)Cc2cccs2)C(=O)N2C(C(=O)O)=C(COC(N)=O)CS[C@@H]21 [CEFOXITIN] | – |
| 32 µg/mL (≈ 66.6 µM) | 2 µg/mL (≈ 4.16 µM) | 8 µg/mL (≈ 16.6 µM) | 16 µg/mL (≈ 33.3 µM) | 0.25 µg/mL (≈ 0.52 µM) | 2 µg/mL (≈ 4.16 µM) | 0.25 µg/mL (≈ 0.52 µM) | CO/N=C(\C(=O)N[C@@H]1C(=O)N2C(C(=O)[O-])=C(C[N+]3(C)CCCC3)CS[C@H]12)c1csc(N)n1 [CEFEPIME] | – |
| > 256 µg/mL | 64 µg/mL (≈ 124 µM) | 128 µg/mL (≈ 247 µM) | 128 µg/mL (≈ 247 µM) | 32 µg/mL (≈ 61.8 µM) | 32 µg/mL (≈ 61.8 µM) | 32 µg/mL (≈ 61.8 µM) | CCN1CCN(C(=O)N[C@@H](C(=O)N[C@@H]2C(=O)N3[C@@H]2SC(C)(C)[C@@H]3C(=O)O)c2ccccc2)C(=O)C1=O [PIPERACILLIN] | – |
| > 256 µg/mL | > 256 µg/mL | > 256 µg/mL | > 256 µg/mL | > 256 µg/mL | > 256 µg/mL | > 256 µg/mL | CC(=O)OCC1=C(C(=O)O)N2C(=O)[C@@H](NC(=O)Cc3cccs3)[C@H]2SC1 [CEPHALOTHIN] | – |
